In brackets after ≈: the same amount, converted by molar mass.
Assays:
Assay type in all cases: functional
[1] = system: Candida albicans; assay: In vivo antifungal activity against murine candidosis model after peroral administration with 0.5 mg/kg at various time intervals. (percent protection for 100% mortality with untreated group); settings: route oral
In short: (§1)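 Male mice, groups of 10, infected iv with 0.2 mL Candida albicans at (2–8) × 10⁷ cfu/mL. Oral suspension in 1% Tween + 0.2% carboxymethylcellulose in water, given 1, 4 and 24 h post-infection; vehicle controls and a fluconazole group at the same dose. Survival scored on days 1, 2, 3, 5, 7, 9, reported as % surviving on the day untreated, or fluconazole-treated, mortality reached 100%.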

[2] = The compound was tested in vitro for antifungal activity against 6 filamentous fungi.
In short: (§2)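 Agar dilution on Kimmig's agar with 0.5% glycerol; ATCC or clinical isolates, inocula at 10⁵ cfu/mL. Drugs from 800 μg/mL stock in 50% ethanol, 2-fold serial dilutions 80 to 0.03 μg/mL in plates. Incubated 25 °C, 48 h for yeasts, 120 h for filamentous fungi. Value is geometric mean of MICs (μg/mL); >80 taken as 160, ≤0.03 as 0.03.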

[3] = system: Candida albicans; assay: In vivo antifungal activity against murine candidosis model after peroral administration with 0.5 mg/kg at various time intervals. (percent protection for 100% mortality with fluconazole-treated group.); settings: route oral; in short: as §1
[4] = The compound was tested in vitro for antifungal activity against 10 yeasts.; in short: as §2

Structure (SMILES) | Protection [1] [%] | MIC [2] [µg/mL] | Protection [3] [%] | MIC [4] [µg/mL]
Cc1nc(-c2ccc(C(N)=O)cc2)sc1C(=O)N[C@H](C)[C@](O)(Cn1cncn1)c1ccc(F)cc1F | 0 | > 80 | 0 | 20 (≈ 39 µM)
C[C@@H](n1cnc2cc(-c3ccc(-n4ncnn4)cc3)sc2c1=O)[C@](O)(Cn1cncn1)c1ccc(F)cc1F |  | > 80 |  | 1.9 (≈ 3.47 µM)
Cc1nc(Oc2ccc(Cl)cc2)sc1C(=O)N[C@H](C)[C@](O)(Cn1cncn1)c1ccc(F)cc1F | 10 | 4 (≈ 7.69 µM) | 0 | 1.5 (≈ 2.88 µM)
C[C@@H](NC(=O)c1scc(S(=O)(=O)c2ccc(Cl)cc2)c1N)[C@](O)(Cn1cncn1)c1ccc(F)cc1F | 20 | 10 (≈ 17.6 µM) | 0 | 1 (≈ 1.76 µM)
Cc1c(C(=O)N[C@H](C)[C@](O)(Cn2cncn2)c2ccc(F)cc2F)cnn1C |  | > 80 |  | > 80
Cc1oc(-c2ccc(Cl)cc2)cc1C(=O)N[C@H](C)[C@](O)(Cn1cncn1)c1ccc(F)cc1F | 100 | 10 (≈ 20.5 µM) | 0 | 0.9 (≈ 1.85 µM)
Cc1nc(-c2ccc(C#N)cc2)sc1C(=O)N(C)[C@H](C)[C@](O)(Cn1cncn1)c1ccc(F)cc1F | 100 | 4.5 (≈ 8.85 µM) | 100 | 0.8 (≈ 1.57 µM)
C[C@@H](NC(=O)c1sc(-c2ccc(Cl)cc2)nc1C(F)(F)F)[C@](O)(Cn1cncn1)c1ccc(F)cc1F | 100 | 8.9 (≈ 16 µM) | <70 | 2 (≈ 3.58 µM)
C[C@@H](n1ncn(-c2ccc(OCC(F)(F)C(F)F)cc2)c1=O)[C@](O)(Cn1cncn1)c1ccc(F)cc1F | 100 | 8.9 (≈ 16.4 µM) | 100 | 2.6 (≈ 4.79 µM)
Cc1nc(-c2ccc(Cl)cc2)n(C)c1C(=O)N[C@H](C)[C@](O)(Cn1cncn1)c1ccc(F)cc1F | 100 | 18 (≈ 35.9 µM) | 0 | 2.6 (≈ 5.19 µM)
Cc1nc(-c2ccc(C(C)(C)C)cc2)sc1C(=O)N[C@H](C)[C@](O)(Cn1cncn1)c1ccc(F)cc1F | 0 | 8.9 (≈ 16.9 µM) | 0 | 2.1 (≈ 4 µM)
Cc1nc(-c2ccc(Cl)cc2)oc1C(=O)N[C@H](C)[C@](O)(Cn1cncn1)c1ccc(F)cc1F | 40 | 40 (≈ 82 µM) | 0 | 3.7 (≈ 7.58 µM)
Cc1nc(-c2ccc(F)cc2)sc1C(=O)N[C@H](C)[C@](O)(Cn1cncn1)c1ccc(F)cc1F | 100 | 1.8 (≈ 3.69 µM) | 80 | 1.1 (≈ 2.26 µM)
C[C@@H](NC(=O)c1nc(-c2ccc(Cl)cc2)ns1)[C@](O)(Cn1cncn1)c1ccc(F)cc1F | 10 | > 80 | 0 | 11 (≈ 22.4 µM)
C[C@@H](NC(=O)c1ccc(Cl)cc1)[C@](O)(Cn1cncn1)c1ccc(F)cc1F | 0 | 11 (≈ 27 µM) | 0 | 3.9 (≈ 9.59 µM)
C[C@@H](NC(=O)c1sc(-c2ccc(C3N=NN=N3)cc2)nc1C(F)(F)F)[C@](O)(Cn1cncn1)c1ccc(F)cc1F | 30 | > 80 | 0 | 75 (≈ 127 µM)
Cc1nc(-c2ccc(OCC(F)(F)C(F)F)cc2)sc1C(=O)N[C@H](C)[C@](O)(Cn1cncn1)c1ccc(F)cc1F | 100 | 2.2 (≈ 3.67 µM) | 0 | 1.3 (≈ 2.17 µM)
C[C@@H](NC(=O)c1sc(-c2ccc(Cl)cc2)cc1N)[C@](O)(Cn1cncn1)c1ccc(F)cc1F | 0 | 22 (≈ 43.7 µM) | 0 | 0.6 (≈ 1.19 µM)
Cc1nc(-c2ccc(OC(F)(F)F)cc2)sc1C(=O)N[C@H](C)[C@](O)(Cn1cncn1)c1ccc(F)cc1F | 100 | 1.6 (≈ 2.89 µM) | 100 | 1.3 (≈ 2.35 µM)
Cc1nc(-c2sc(-c3ccc(Cl)cc3)nc2C)sc1C(=O)N[C@H](C)[C@](O)(Cn1cncn1)c1ccc(F)cc1F | 10 | > 80 | 0 | 1.8 (≈ 2.99 µM)
CC(=O)ONC(=N)c1ccc(-c2nc(C)c(C(=O)N[C@H](C)[C@](O)(Cn3cncn3)c3ccc(F)cc3F)s2)cc1 | 70 | 45 (≈ 79 µM) | 0 | 14 (≈ 24.6 µM)
C[C@@H](NC(=O)c1nnc(-c2ccc(Cl)cc2)o1)[C@](O)(Cn1cncn1)c1ccc(F)cc1F | 10 | > 80 | 0 | 49 (≈ 103 µM)
Cc1nc(-c2ccc(C(F)(F)F)cc2)sc1C(=O)N[C@H](C)[C@](O)(Cn1cncn1)c1ccc(F)cc1F | 100 | 2.2 (≈ 4.09 µM) | 100 | 0.9 (≈ 1.67 µM)

Structure (SMILES) | Protection [1] [%] | MIC [2] [µg/mL] | Protection [3] [%] | MIC [4] [µg/mL]
C[C@@H](NC(=O)c1cccc(-c2ccc(Cl)cc2)c1)[C@](O)(Cn1cncn1)c1ccc(F)cc1F | 40 | > 80 | 0 | 0.3 (≈ 0.621 µM)
C[C@@H](NC(=O)c1csc(-c2ccc(Cl)cc2)n1)[C@](O)(Cn1cncn1)c1ccc(F)cc1F | 0 | > 80 | 0 | 4.5 (≈ 9.18 µM)
Cc1cc(-c2ccc(Cl)cc2)sc1C(=O)N[C@H](C)[C@](O)(Cn1cncn1)c1ccc(F)cc1F | 100 | 0.7 (≈ 1.39 µM) | 20 | 0.3 (≈ 0.596 µM)
Cc1nc(Br)sc1C(=O)N[C@H](C)[C@](O)(Cn1cncn1)c1ccc(F)cc1F |  | 32 (≈ 67.8 µM) |  | 4.6 (≈ 9.74 µM)
C[C@@H](NC(=O)c1ccc(-c2cc(C(F)(F)F)nn2C)s1)[C@](O)(Cn1cncn1)c1ccc(F)cc1F | 10 | 28 (≈ 53.2 µM) | 0 | 2.3 (≈ 4.37 µM)
Cc1nc(-c2ccc(Cl)cc2)sc1C(=O)N[C@H](C)[C@](O)(Cn1cncn1)c1ccc(F)cc1F | 100 | 1.2 (≈ 2.38 µM) | 100 | 0.8 (≈ 1.59 µM)
C[C@@H](NC(=O)c1ccc(-c2ccc(C#N)cc2)s1)[C@](O)(Cn1cncn1)c1ccc(F)cc1F | 100 | > 80 | 100 | 0.8 (≈ 1.67 µM)
C[C@@H](NC(=O)c1ccc(C(F)(F)F)cc1)[C@](O)(Cn1cncn1)c1ccc(F)cc1F | 100 | 22 (≈ 50 µM) | 100 | 4.6 (≈ 10.4 µM)
C[C@@H](NC(=O)c1sc(-c2ccc(C#N)cc2)nc1C(F)(F)F)[C@](O)(Cn1cncn1)c1ccc(F)cc1F | 100 | 28 (≈ 51 µM) | <50 | 2.9 (≈ 5.29 µM)
Cc1cc(-c2ccc(C#N)cc2)sc1C(=O)N[C@H](C)[C@](O)(Cn1cncn1)c1ccc(F)cc1F | 100 | 8.9 (≈ 18 µM) | 70 | 0.7 (≈ 1.42 µM)
C[C@@H](NC(=O)c1ccc(-c2ccc(Cl)cc2)cc1)[C@](O)(Cn1cncn1)c1ccc(F)cc1F | 100 | 18 (≈ 37.3 µM) | 100 | 0.3 (≈ 0.621 µM)
C[C@@H](NC(=O)c1cnn(-c2ccc(C(F)(F)F)cc2)c1N)[C@](O)(Cn1cncn1)c1ccc(F)cc1F |  | 28 (≈ 53.7 µM) |  | 3.3 (≈ 6.33 µM)
C[C@@H](NC(=O)c1noc(-c2ccc(Cl)cc2)n1)[C@](O)(Cn1cncn1)c1ccc(F)cc1F | 100 | 32 (≈ 67.4 µM) | 10 | 2.1 (≈ 4.42 µM)
Cc1nc(-c2ccc(C#N)cc2)sc1C(=O)N[C@H](C)[C@](O)(Cn1cncn1)c1ccc(C(F)(F)F)cc1 | 0 | > 80 | 0 | 2 (≈ 3.8 µM)
Cc1nc(S(=O)(=O)c2ccc(Cl)cc2)sc1C(=O)N[C@H](C)[C@](O)(Cn1cncn1)c1ccc(F)cc1F | 0 | > 80 | 0 | 7.6 (≈ 13.4 µM)
Cc1nc(-c2ccccc2)sc1C(=O)N[C@H](C)[C@](O)(Cn1cncn1)c1ccc(F)cc1F | 30 | 7.6 (≈ 16.2 µM) | 0 | 1.4 (≈ 2.98 µM)
CCCS(=O)(=O)c1csc(C(=O)N[C@H](C)[C@](O)(Cn2cncn2)c2ccc(F)cc2F)c1N |  | 23 (≈ 46 µM) |  | 4.4 (≈ 8.81 µM)
Cc1nc(-c2ccc(C#N)cc2)sc1C(=O)N[C@H](C)[C@](O)(Cn1ccnc1)c1ccc(F)cc1F | 70 | 45 (≈ 91.2 µM) | 0 | 10 (≈ 20.3 µM)
C[C@@H](NC(=O)c1ccc(-c2ccc(Cl)cc2)o1)[C@](O)(Cn1cncn1)c1ccc(F)cc1F | 0 | > 80 | 0 | 1.5 (≈ 3.17 µM)
Cc1nc(COc2ccc(Cl)cc2)sc1C(=O)N[C@H](C)[C@](O)(Cn1cncn1)c1ccc(F)cc1F | 30 | 2.9 (≈ 5.43 µM) | 0 | 0.6 (≈ 1.12 µM)
C[C@@H](NC(=O)c1ccc(-c2ccc(Cl)cc2)s1)[C@](O)(Cn1cncn1)c1ccc(F)cc1F | 100 | 3.5 (≈ 7.16 µM) | 100 | 0.2 (≈ 0.409 µM)
C[C@@H](NC(=O)c1nc(-c2ccc(Cl)cc2)no1)[C@](O)(Cn1cncn1)c1ccc(F)cc1F | 80 | 80 (≈ 168 µM) | 10 | 2.1 (≈ 4.42 µM)
Cc1sc(-c2ccc(Cl)cc2)nc1C(=O)N[C@H](C)[C@](O)(Cn1cncn1)c1ccc(F)cc1F |  | > 80 |  | > 80

Reference: ChEMBL document CHEMBL1131231, “New azole antifungals. 2. Synthesis and antifungal activity of heterocyclecarboxamide derivatives of 3-amino-2-aryl-1-azolyl-2-butanol” (1998)
